The results in this text go back to ChEMBL document CHEMBL4765307, “Design, synthesis and biological activity of novel 2,3,4,5-tetra-substituted thiophene derivatives as PI3Kα inhibitors with potent antitumor activity” (Eur J Med Chem, 2020).

The target of assay [1] is PI3-kinase p110-alpha/p85-alpha (Homo sapiens, UniProt P42336). As to the kind of experiment: Inhibition of His-tagged human full length PI3Kalpha coexpressed with p85 alpha in baculovirus expression system using PIP2 peptide as substrate incubated for 1 hr in presence ATP by Kinase-Glo assay. (Kinase-Glo measures the ATP left after a reaction by luminescence.)
For a further assay, the target named is PI3K p110 beta/p85 alpha (Homo sapiens, UniProt P42338). Kind of assay: Inhibition of N-terminal His6-tagged human recombinant full length PI3Kbeta co-expressed with human recombinant full length P85alpha in baculovirus infected Sf21 cells using PIP2 peptide as substrate incubated for 1 hr in presence ATP by ADP-Glo Kinase Assay. The essentials: (§1)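 ADP-Glo reagent 1 for 40 min, then reagent 2 with 60 min equilibration before reading. IC50 taken from inhibition curves; average of at least two runs.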
Chain of PI3K p110 beta/p85 alpha (P27986 whole entry): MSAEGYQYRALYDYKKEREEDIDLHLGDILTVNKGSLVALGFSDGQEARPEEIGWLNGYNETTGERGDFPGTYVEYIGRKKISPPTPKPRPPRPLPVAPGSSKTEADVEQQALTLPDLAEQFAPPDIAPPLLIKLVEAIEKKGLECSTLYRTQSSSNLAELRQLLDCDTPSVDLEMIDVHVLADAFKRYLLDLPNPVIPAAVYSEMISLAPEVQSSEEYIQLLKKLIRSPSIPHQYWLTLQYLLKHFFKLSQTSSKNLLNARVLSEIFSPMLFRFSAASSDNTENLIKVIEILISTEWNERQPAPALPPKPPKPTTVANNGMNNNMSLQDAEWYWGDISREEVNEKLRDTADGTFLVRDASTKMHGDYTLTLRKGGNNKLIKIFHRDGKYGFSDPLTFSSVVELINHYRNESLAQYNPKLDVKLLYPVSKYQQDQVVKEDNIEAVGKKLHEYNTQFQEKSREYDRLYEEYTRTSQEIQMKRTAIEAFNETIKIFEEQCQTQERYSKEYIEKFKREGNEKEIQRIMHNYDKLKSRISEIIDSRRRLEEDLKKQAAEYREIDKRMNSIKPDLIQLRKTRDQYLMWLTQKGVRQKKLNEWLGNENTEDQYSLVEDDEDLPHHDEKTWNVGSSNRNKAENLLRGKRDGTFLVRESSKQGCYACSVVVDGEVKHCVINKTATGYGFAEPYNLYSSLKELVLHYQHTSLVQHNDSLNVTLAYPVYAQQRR
Chain of PI3K p110 beta/p85 alpha (P42338 whole entry): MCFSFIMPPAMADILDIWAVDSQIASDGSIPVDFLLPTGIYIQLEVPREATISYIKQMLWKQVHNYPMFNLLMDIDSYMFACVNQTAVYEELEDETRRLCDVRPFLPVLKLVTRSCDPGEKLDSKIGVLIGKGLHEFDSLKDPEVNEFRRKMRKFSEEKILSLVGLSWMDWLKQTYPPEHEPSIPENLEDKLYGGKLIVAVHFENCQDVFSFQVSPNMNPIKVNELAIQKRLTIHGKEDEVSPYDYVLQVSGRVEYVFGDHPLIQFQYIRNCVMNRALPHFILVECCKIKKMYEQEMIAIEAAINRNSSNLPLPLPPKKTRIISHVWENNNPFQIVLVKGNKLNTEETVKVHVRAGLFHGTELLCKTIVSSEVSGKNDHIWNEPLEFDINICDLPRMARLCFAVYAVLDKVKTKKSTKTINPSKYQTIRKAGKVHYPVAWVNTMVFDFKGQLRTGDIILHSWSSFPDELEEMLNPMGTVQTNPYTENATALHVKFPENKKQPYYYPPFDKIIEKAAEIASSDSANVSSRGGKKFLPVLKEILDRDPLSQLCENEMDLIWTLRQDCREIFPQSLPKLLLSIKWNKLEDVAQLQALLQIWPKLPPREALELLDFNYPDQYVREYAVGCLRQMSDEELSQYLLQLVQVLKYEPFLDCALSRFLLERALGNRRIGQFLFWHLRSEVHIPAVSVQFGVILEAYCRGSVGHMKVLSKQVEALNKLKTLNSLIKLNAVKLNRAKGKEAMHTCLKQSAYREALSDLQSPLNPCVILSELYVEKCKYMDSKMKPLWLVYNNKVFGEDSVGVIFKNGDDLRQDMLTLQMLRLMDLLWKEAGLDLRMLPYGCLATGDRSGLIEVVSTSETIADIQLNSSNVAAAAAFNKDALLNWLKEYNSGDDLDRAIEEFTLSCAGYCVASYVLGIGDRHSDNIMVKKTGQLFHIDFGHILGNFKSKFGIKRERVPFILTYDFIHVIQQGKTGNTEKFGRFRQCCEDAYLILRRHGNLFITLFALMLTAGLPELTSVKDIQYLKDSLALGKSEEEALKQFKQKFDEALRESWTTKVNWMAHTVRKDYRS
For orientation: In ADP-Glo the light output rises with the ADP produced.

For assay [2], the target named is Phosphatidylinositol 4,5-bisphosphate 3-kinase catalytic subunit gamma isoform (Homo sapiens, UniProt P48736). Kind of assay: Inhibition of GST-tagged human recombinant PI3Kgamma catalytic domain (468 to 1203 residues) expressed in insect cells using PIP2 peptide as substrate incubated for 1 hr in presence ATP by ADP-Glo Kinase Assay. An outline of the steps:
as §1

In assay [3] the target is Serine/threonine-protein kinase mTOR (Homo sapiens, UniProt P42345). As to the kind of experiment: Inhibition of N-terminal FLAG-tagged human recombinant mTOR (1362 to end residues) using ULight-4E-BP1 (Thr37/46) peptide as substrate incubated for 1 hr in presence of ATP by Lance Ultra assay. An outline of the steps: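 ULight-4E-BP1 (Thr37/46) peptide with 13 µM ATP; 1 h at room temperature. Stopped with EDTA quench buffer plus Eu-anti-phospho-4E-BP1, 15 min shake and 60 min equilibration, TR-FRET read. IC50 from inhibition curves; average of at least two runs.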

A further assay deals with U-87 MG. Kind of assay: Antiproliferative activity against human U87MG cells harboring PTEN deletion assessed as reduction in cell viability after 3 days by CellTiter-Glo luminescence assay. Format: functional, cell-based, U-87MG ATCC. The settings on record: 72 h. The essentials:
(§2)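 ATCC lines, 10% FBS: T47D, H1975, H460 in RPMI1640; U87MG in DMEM; A549 in F12K. Seeded 3×10^3 per well the day before, exposed to 3-fold serial dilutions or DMSO for 3 days at 37 °C, 5% CO2; CellTiter-Glo luminescence.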
(In general: In ATP-based viability assays light output follows the ATP content of the culture.)

In a further assay the test system is T47D. Kind of assay: Antiproliferative activity against human T47D cells harboring PIK3CA mutation assessed as reduction in cell viability after 3 days by CellTiter-Glo luminescence assay. Format: functional, cell-based. The settings on record: 72 h. An outline of the steps: as §2
The next assay relates to NCI-H1975. Kind of assay: Antiproliferative activity against human NCI-H1975 cells harboring PIK3CA mutation assessed as reduction in cell viability after 3 days by CellTiter-Glo luminescence assay. As to conditions: NCI-H1975, 72 h. Format: functional, cell-based. An outline of the steps:
as §2

Another assay deals with NCI-H460. As to the kind of experiment: Antiproliferative activity against human NCI-H460 cells harboring PIK3CA mutation assessed as reduction in cell viability after 3 days by CellTiter-Glo luminescence assay. Format: functional, cell-based. As to conditions: NCI-H460, 72 h. An outline of the steps: as §2
In a further assay the test system is A549. Kind of assay: Antiproliferative activity against human A549 cells assessed as reduction in cell viability after 3 days by CellTiter-Glo luminescence assay. Format: functional, cell-based. As to conditions: A549, 72 h. An outline of the steps:
as §2

The target of assay [4] is PI3-kinase p110-delta/p85-alpha (Homo sapiens, UniProt O00329). Kind of assay: Inhibition of N-terminal His6-tagged human recombinant full length PI3Kdelta co-expressed with human recombinant full length P85alpha in baculovirus infected Sf21 cells using PIP2 peptide as substrate incubated for 2 hrs in presence ATP by ADP-Glo Kinase Assay. The essentials: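 ADP-Glo reagent 1 for 40 min, then reagent 2 with 60 min equilibration. IC50 from inhibition curves; average of at least two runs.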
Chain of PI3-kinase p110-delta/p85-alpha (P27986 whole entry): as the sequence (P27986 whole entry) above
Chain of PI3-kinase p110-delta/p85-alpha (O00329 whole entry): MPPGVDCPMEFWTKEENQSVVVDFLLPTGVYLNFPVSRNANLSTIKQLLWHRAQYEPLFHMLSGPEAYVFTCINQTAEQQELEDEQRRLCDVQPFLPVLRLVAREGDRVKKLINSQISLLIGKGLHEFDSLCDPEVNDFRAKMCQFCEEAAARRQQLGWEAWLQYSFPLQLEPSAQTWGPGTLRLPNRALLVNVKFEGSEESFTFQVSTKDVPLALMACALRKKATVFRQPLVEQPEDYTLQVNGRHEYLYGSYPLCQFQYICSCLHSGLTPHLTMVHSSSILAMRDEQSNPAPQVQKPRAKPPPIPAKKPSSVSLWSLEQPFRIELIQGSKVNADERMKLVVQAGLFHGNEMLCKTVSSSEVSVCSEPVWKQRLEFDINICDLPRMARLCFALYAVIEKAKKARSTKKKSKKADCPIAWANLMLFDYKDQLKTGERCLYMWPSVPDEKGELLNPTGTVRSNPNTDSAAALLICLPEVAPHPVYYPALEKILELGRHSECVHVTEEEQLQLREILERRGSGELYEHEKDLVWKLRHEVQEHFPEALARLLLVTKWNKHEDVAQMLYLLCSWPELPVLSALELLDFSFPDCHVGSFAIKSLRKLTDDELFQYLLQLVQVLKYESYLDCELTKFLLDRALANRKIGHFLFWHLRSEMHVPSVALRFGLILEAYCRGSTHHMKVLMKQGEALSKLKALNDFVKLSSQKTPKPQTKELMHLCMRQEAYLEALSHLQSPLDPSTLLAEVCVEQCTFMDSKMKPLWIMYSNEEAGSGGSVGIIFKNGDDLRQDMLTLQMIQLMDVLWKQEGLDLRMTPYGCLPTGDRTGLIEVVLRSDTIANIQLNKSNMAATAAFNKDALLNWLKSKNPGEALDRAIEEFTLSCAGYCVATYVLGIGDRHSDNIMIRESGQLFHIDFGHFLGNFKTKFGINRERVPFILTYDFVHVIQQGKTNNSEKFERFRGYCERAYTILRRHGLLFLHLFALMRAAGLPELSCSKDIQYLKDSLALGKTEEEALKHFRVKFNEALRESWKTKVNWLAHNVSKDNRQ

The target of assay [5] is Phosphatidylinositol 4,5-bisphosphate 3-kinase catalytic subunit alpha isoform (Homo sapiens) (UniProt P42336). Kind of assay: Inhibition of PI3Kalpha in human T47D cells assessed as inhibition of insulin-stimulated Akt phosphorylation at Ser473 residue at 3 uM preincubated for 2 hrs followed by incubation with insulin for 2 hrs by western blot analysis relative to control. Format: cell-based. As to conditions: time 4.0 hrs. An outline of the steps:
(§3)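 T47D cells given compound at 37 °C for 2 h, then stimulated with 1 µg/mL insulin for 2 h; lysed in RIPA with protease/phosphatase inhibitors and 1 mM PMSF; BCA-normalised SDS-PAGE, PVDF blot probed overnight at 4 °C for total Akt and pAkt Ser473, infrared secondary detection.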

Assay [6] has the same target. Kind of assay: Inhibition of PI3Kalpha in human T47D cells assessed as inhibition of insulin-stimulated Akt phosphorylation at Ser473 residue at 1 uM preincubated for 2 hrs followed by incubation with insulin for 2 hrs by western blot analysis relative to control. It is filed as cell-based. The settings on record: time 4.0 hrs. The essentials: as §3
Assay [7] shares this target. Kind of assay: Inhibition of PI3Kalpha in human T47D cells assessed as inhibition of insulin-stimulated Akt phosphorylation at Ser473 residue at 0.3 uM preincubated for 2 hrs followed by incubation with insulin for 2 hrs by western blot analysis relative to control. Format: cell-based. The settings on record: time 4.0 hrs. The essentials: as §3
For assay [8] the target is unchanged. Kind of assay: Inhibition of PI3Kalpha in human T47D cells assessed as inhibition of insulin-stimulated Akt phosphorylation at Ser473 residue at 0.1 uM preincubated for 2 hrs followed by incubation with insulin for 2 hrs by western blot analysis relative to control. Format: cell-based. As to conditions: time 4.0 hrs. An outline of the steps:
as §3

Chain of Phosphatidylinositol 4,5-bisphosphate 3-kinase catalytic subunit gamma isoform (P48736 whole entry, the tested form may be a part, canonical isoform): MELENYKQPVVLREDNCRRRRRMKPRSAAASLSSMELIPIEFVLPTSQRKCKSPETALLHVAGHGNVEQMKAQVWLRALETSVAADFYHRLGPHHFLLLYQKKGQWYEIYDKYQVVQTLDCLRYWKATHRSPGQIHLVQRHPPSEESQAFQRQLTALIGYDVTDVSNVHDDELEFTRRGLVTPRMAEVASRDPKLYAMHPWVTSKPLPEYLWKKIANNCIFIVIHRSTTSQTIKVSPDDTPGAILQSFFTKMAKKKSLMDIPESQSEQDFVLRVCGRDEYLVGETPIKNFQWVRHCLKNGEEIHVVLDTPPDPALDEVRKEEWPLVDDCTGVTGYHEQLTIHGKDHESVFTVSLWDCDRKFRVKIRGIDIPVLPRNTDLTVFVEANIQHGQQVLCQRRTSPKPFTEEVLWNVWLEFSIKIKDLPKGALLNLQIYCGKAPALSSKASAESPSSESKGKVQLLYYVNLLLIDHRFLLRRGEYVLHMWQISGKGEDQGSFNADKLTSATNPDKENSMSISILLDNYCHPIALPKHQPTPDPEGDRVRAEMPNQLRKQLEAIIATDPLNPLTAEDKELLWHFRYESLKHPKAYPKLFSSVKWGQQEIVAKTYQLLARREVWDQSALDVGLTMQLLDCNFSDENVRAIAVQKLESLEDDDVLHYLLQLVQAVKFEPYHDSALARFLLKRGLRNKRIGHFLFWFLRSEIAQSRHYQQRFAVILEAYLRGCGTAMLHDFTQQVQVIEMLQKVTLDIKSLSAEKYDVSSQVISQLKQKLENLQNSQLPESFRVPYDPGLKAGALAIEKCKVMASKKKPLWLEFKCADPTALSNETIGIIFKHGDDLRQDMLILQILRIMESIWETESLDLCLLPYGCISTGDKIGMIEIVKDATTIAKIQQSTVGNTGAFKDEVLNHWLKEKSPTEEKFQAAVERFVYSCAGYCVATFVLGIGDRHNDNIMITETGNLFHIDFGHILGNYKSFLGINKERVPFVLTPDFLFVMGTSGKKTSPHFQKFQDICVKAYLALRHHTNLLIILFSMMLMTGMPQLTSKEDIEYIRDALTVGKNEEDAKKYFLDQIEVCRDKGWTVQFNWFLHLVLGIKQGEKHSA
Chain of Phosphatidylinositol 4,5-bisphosphate 3-kinase catalytic subunit alpha isoform (Homo sapiens) (P42336 whole entry, canonical isoform): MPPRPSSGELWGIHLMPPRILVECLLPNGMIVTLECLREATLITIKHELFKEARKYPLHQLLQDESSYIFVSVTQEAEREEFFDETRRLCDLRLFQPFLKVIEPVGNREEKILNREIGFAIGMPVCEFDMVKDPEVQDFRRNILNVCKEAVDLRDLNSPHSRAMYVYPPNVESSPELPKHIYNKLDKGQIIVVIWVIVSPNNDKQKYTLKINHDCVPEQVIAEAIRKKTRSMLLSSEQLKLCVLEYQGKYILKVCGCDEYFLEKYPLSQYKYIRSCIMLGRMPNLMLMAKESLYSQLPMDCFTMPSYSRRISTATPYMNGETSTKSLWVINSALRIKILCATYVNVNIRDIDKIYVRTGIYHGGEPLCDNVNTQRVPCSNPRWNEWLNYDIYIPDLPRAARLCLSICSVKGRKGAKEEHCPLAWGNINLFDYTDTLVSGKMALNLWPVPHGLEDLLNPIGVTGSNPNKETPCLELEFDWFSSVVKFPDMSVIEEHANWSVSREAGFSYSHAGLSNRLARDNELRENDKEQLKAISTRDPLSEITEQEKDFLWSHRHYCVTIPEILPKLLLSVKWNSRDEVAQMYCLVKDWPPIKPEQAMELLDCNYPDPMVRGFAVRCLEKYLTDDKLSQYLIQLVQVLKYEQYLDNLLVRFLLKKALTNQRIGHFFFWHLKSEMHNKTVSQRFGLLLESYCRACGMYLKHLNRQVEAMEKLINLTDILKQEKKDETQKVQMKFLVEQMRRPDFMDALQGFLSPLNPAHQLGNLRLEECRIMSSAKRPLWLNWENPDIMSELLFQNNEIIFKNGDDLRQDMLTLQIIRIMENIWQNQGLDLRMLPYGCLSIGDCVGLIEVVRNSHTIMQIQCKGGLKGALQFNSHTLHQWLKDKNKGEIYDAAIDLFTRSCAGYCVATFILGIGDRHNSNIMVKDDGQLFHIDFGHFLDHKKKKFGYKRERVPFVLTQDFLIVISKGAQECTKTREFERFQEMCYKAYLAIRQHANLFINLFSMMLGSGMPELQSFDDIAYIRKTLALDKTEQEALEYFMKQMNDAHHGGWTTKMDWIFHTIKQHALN

For orientation: IC50 means the concentration at which inhibition is half-maximal. Consider `N#Cc1c(N2CCOCC2)sc(-c2nc[nH]n2)c1-c1ccc(NC(=O)N/N=C/c2ccccn2)cc1`, for which the IC50 in assay [1] worked out at 6.5 nM; at PI3K p110 beta/p85 alpha it was 53 nM; in [2], 274 nM; in [3], 416 nM; in the assay on U-87 MG it was 22100 nM; in the assay on T47D it was 2130 nM. The IC50 turned out to be 11200 nM in the assay on NCI-H1975, 2690 nM in the assay on NCI-H460, 18500 nM in the assay with A549 and 49 nM in assay [4].
With `COc1cc(/C=N/NC(=O)Nc2ccc(-c3c(-c4nc[nH]n4)sc(N4CCOCC4)c3C#N)cc2)cc(OC)c1OC`, in [1], the IC50 worked out at 110 nM.
On to `N#Cc1c(N2CCOCC2)sc(-c2nc[nH]n2)c1-c1ccc(NC(=O)N/N=C/c2cccc(O)c2)cc1`, for which the IC50 in [1] was 17.7 nM; on PI3K p110 beta/p85 alpha it was 43 nM; in [2], 440 nM; in assay [3], 489 nM; in the assay with U-87 MG it was 13000 nM; in the assay with T47D it was 2220 nM. For the same compound, the IC50 in the assay with NCI-H1975 was 9760 nM; with NCI-H460 it was 1390 nM; in the assay with A549 it was 12700 nM; in assay [4] it was 72 nM.
In the case of `N#Cc1ccc(NC(=O)Nc2ccc(-c3c(-c4nc[nH]n4)sc(N4CCOCC4)c3C#N)cc2)cc1`, in assay [1], inhibition was half-maximal at 290 nM (IC50).
Usually inhibition stands for the change of the read-out against control, counted positive when it falls. For the compound `N#Cc1ccc(-c2c(-c3ncn[nH]3)sc(N3CCOCC3)c2C#N)c(F)c1`, the IC50 in the assay with U-87 MG worked out at 2310 nM; with T47D it was 340 nM; in the assay on NCI-H1975 it was 940 nM; in the assay with NCI-H460, 120 nM; in the assay with A549, 3580 nM. Moreover, the inhibition stood at 86% in [5], 83% in [6], 73% in [7] and 65% in [8].
`N#Cc1c(N2CCOCC2)sc(-c2nc[nH]n2)c1-c1ccc(NC(=O)N/N=C/c2cccc(Br)c2)cc1` gave an IC50 in assay [1] of 89.8 nM.
In assay [1], `N#Cc1c(N2CCOCC2)sc(-c2nc[nH]n2)c1-c1ccc(NC(=O)Nc2cccc(F)c2)cc1` gave an IC50 of 151 nM.
With `N#Cc1c(N2CCOCC2)sc(-c2nc[nH]n2)c1-c1ccc(NC(=O)N/N=C/c2c(Cl)cccc2Cl)cc1`, 323 nM corresponded to half-maximal inhibition in [1] (IC50).
As for `N#Cc1c(N2CCOCC2)sc(-c2nc[nH]n2)c1-c1ccc(NC(=O)Nc2ccc(OC(F)(F)F)cc2)cc1`, half-maximal inhibition in assay [1] (IC50) required 835 nM.
The same measure, in the same setting: the result for `COc1ccc(/C=N/NC(=O)Nc2ccc(-c3c(-c4nc[nH]n4)sc(N4CCOCC4)c3C#N)cc2)cc1` reads 72 nM; that for `N#Cc1c(N2CCOCC2)sc(-c2nc[nH]n2)c1-c1ccc(NC(=O)Nc2ccccc2)cc1`, 116 nM; that for `N#Cc1c(N2CCOCC2)sc(-c2nc[nH]n2)c1-c1ccc(NC(=O)Nc2ccc(F)c(Cl)c2)cc1`, 407 nM.
In turn, `N#Cc1c(N2CCOCC2)sc(-c2nc[nH]n2)c1-c1ccc(NC(=O)Nc2ccc(C(F)(F)F)cc2)cc1` came in with an IC50 in [1] of 403 nM.
Same read-out and setting: the result for `N#Cc1c(N2CCOCC2)sc(-c2nc[nH]n2)c1-c1ccc(NC(=O)N/N=C/c2ccc(F)cc2)cc1` reads 75.5 nM; that for `Cc1ccc(NC(=O)Nc2ccc(-c3c(-c4nc[nH]n4)sc(N4CCOCC4)c3C#N)cc2)cc1`, 95.8 nM; that for `N#Cc1c(N2CCOCC2)sc(-c2nc[nH]n2)c1-c1ccc(NC(=O)N/N=C/c2ccc(OC(F)(F)F)cc2)cc1`, 631 nM.
For the compound `N#Cc1c(N2CCOCC2)sc(-c2nc[nH]n2)c1-c1ccc(NC(=O)N/N=C/c2ccccc2)cc1`, inhibition in assay [1] was half-maximal at 76.6 nM (IC50).
On to `N#Cc1ccc(-c2c(-c3nnc[nH]3)sc(N3CCOCC3)c2C#N)c(F)c1`, for which the half-inhibitory concentration (IC50) in assay [1] worked out at 5.4 nM; on PI3K p110 beta/p85 alpha, 124 nM; in assay [2], 60 nM; in [3], 4060 nM; in assay [4], 15 nM.
On to `N#Cc1c(N2CCOCC2)sc(-c2nc[nH]n2)c1-c1ccc(NC(=O)Nc2ccc(F)cc2)cc1`, for which the IC50 in assay [1] came to 35.3 nM; at PI3K p110 beta/p85 alpha it was 95 nM; in [2] it was 289 nM; in assay [3], 1660 nM; in the assay with U-87 MG, 3350 nM; with T47D, 520 nM. The IC50 stood at 2040 nM with NCI-H1975, 590 nM in the assay on NCI-H460, 5520 nM in the assay with A549 and 238 nM in assay [4].
Regarding `Cc1cc(/C=N/NC(=O)Nc2ccc(-c3c(-c4nc[nH]n4)sc(N4CCOCC4)c3C#N)cc2)cc(C)c1O`, in assay [1], the IC50 was 20.3 nM.
In [1], `N#Cc1c(N2CCOCC2)sc(-c2nc[nH]n2)c1-c1ccc(NC(=O)N/N=C/c2ccc[nH]2)cc1` yielded a concentration for half-maximal inhibition (IC50) of 9.4 nM.
As for `N#Cc1c(N2CCOCC2)sc(-c2nc[nH]n2)c1-c1ccc(NC(=O)Nc2ccccc2F)cc1`, the IC50 in assay [1] turned out to be 22.3 nM; at PI3K p110 beta/p85 alpha, 89 nM; in assay [2], 302 nM; in assay [3], 1590 nM; in the assay on U-87 MG, 3980 nM; in the assay with T47D it was 410 nM. Moreover, the IC50 in the assay with NCI-H1975 came out at 1520 nM; with NCI-H460, 400 nM; in the assay on A549, 4190 nM; in [4], 334 nM.
As for `N#Cc1c(N2CCOCC2)sc(-c2nc[nH]n2)c1-c1ccc(NC(=O)Nc2cccc(Br)c2)cc1`, in [1], the IC50 was found to be 239 nM.
Same read-out and setting: next, `COc1ccccc1NC(=O)Nc1ccc(-c2c(-c3nc[nH]n3)sc(N3CCOCC3)c2C#N)cc1`: 105 nM.
The same measure, in the same setting: the result for `Cc1cccc(C)c1NC(=O)Nc1ccc(-c2c(-c3nc[nH]n3)sc(N3CCOCC3)c2C#N)cc1` reads 344 nM; that for `N#Cc1c(N2CCOCC2)sc(-c2nc[nH]n2)c1-c1ccc(NC(=O)N/N=C/c2ccc(O)c(O)c2)cc1`, 21.9 nM.
Take `N#Cc1c(N2CCOCC2)sc(-c2nc[nH]n2)c1-c1ccc(NC(=O)N/N=C/c2ccco2)cc1`: the IC50 in assay [1] was found to be 13.3 nM; at PI3K p110 beta/p85 alpha it was 74 nM; in assay [2], 204 nM; in assay [3], 598 nM; in the assay on U-87 MG, 12300 nM; with T47D, 2680 nM. For the same compound, the half-inhibitory concentration (IC50) with NCI-H1975 came out at 12900 nM; in the assay on NCI-H460, 1220 nM; in the assay with A549, 19400 nM; in assay [4], 74 nM.
Consider `Cc1nc(NC(=O)N2CCC[C@H]2C(N)=O)sc1-c1ccnc(C(C)(C)C(F)(F)F)c1` [ALPELISIB], for which the IC50 in assay [3] came to 1460 nM.
